Tested on: MS2 coat protein
Assay: apparent Kd, MS2 coat protein; higher = weaker binding; RNA-MaP array; FMN 200 µM where present
Outline: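 Stalled E. coli RNA polymerase produced the designs on Illumina sequencing-chip clusters. SNAP-549-labelled MS2 coat protein was added from 0.7 or 1.5 nM, doubling to 3 µM, without and then with constant ligand, in 100 mM Tris-HCl pH 7.5, 80 mM KCl, 4 mM MgCl2, BSA, DTT, yeast tRNA and Tween-20. The apparent Kd is the median of filtered per-cluster fits of green signal normalised to red-channel RNA signal and control-cluster median Fmax.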

[1] = designed as: OFF switch for flavin mononucleotide, no ligand
[2] = ligand present: flavin mononucleotide, designed as: OFF switch for flavin mononucleotide
[3] = designed as: ON switch for flavin mononucleotide, no ligand
[4] = ligand present: flavin mononucleotide, designed as: ON switch for flavin mononucleotide

Row | Sequence | apparent Kd [1] | apparent Kd [2] | apparent Kd [3] | apparent Kd [4]
1 | AGGGAGUAAGGAUAUGCUGCUCGUCACUUGCGUGAUGAGUAGCAGAAGGUACAUGAGGAUCACCCAUGUAAAGA | 30 nM | 22.9 nM | – | –
2 | GCUAUCGAUGUAGGAUAUGCUAGAGAAACUCUGGCAGAAGGACAUGAGGAUCACCCAUGUCAAUGGAUGGAGAGAAGAGAUGGC | 24.1 nM | 58 nM | – | –
3 | AACAGGCGUGCCCUGAGUCCACAUGAGGAUCACCCAUGUGAGAGAAGGACCCUCGAGAGAGUUGGGUAGGAUAUCUCCGAUGGG | 24 nM | 57.5 nM | – | –
4 | AAGCACAGAGGAUAUACAUGGGUGAUAAAAAAAAUGUAAAAACAUGAGGAUCACCCAUGUAGAAGGCUGUGCAA | 22.6 nM | 16.5 nM | – | –
5 | CGUAUCGUAAGAGGAUAUAUGAGUCCUACAUGAGGAUCACCCAUGUAGGUGAUCUAACGAGAUUAGUAGAAGGCUUACGAUACG | – | – | 14.3 nM | 7.96 nM
6 | UUCCUCGUUGUGAGGAUAUCGUCCGUGUUUUGUUACGAGAAGGCACAUGAGGAUCACCCAUGUUACUUGAUGUU | 18.7 nM | 110 nM | – | –
7 | CAUGAUUGACGAGGAUAUUGUUCUACAUGGCGACGAGAAGGCGUCUGUCACAUGAGGAUCACCCAUGUGAGUCUGGUGAAUGAG | 36.5 nM | 33.4 nM | – | –
8 | GGGUACAUCGGAGGAUAUCAUGUAAAUACAUGAGGAUCACCCAUGUCGAUCGAGACAUCGGAGAUUGAGAAGGCCGAUGUACCG | – | – | 163 nM | 286 nM
9 | UUAAUAAAGUAAGGAUAUACAUGAGGAUCUCUCGUAGAAGGUACUAUACAUGAGGAUCACCCAUGUGCCGGUCCGUAGACUGGA | – | – | 387 nM | 796 nM
10 | GGAAAUCGUGUAGGAUAUGCAUGGCGAAGCUACGCAGAAGGACAUGAGGAUCACCCAUGUUAUAGCGUCCGAGAAAGGAUGCAA | 11 nM | 67.4 nM | – | –
11 | ACGACGAAAGUCGAACGAUGAUCGAGAAGGACAUGAGGAUCACCCAUGUCUGCUGUAACAGCCAUGUAGGAUAUCGAUCAUCGA | 3.62 nM | 4.13 nM | – | –
12 | ACAUGAGGAUCACCCAUGUUCGUUGAAGAAGGUACGUAUGGCUGUGGCAGGAAUAUAGUUAUAUGUAAGGAUAUUCUCAUAAUU | – | – | 13.1 nM | 7.11 nM
13 | GUAGCAUUGACAGGAUAUCCAUAUCCGAAAGGGACAUGAGGAUCACCCAUGUCGCGAAAGCGGUGGGAGAAGGGUCUAUGCUAC | – | – | 5.03 nM | 4.38 nM
14 | UGCCCAAAUGGGCCGUGGCAGCGUGAGGAUAUGGGUUGGAUACAUGAGGAUCACCCAUGUUCCUCCUAGAAGGCACUUGUAACC | – | – | 183 nM | 41.5 nM
15 | AAUAUGUUAGGAUAUGCUGCUCGUCACAAAAGUGAUGAGUAGCAGAAGGGACAUGAGGAUCACCCAUGUAAAGA | 36.6 nM | 29.6 nM | – | –
16 | GUAGCAUGCAGGCAGGAUAUUCAUAUUAAAACAUGAGGAUCACCCAUGUAGGCCAAAAGGCCUUGGGAGAAGGGCCACAUGCUAC | – | – | 636 nM | 45.7 nM
17 | GGCCUGUGAGGAUAUUAGUAGUAGUCAGAAUAGACUAUUACUGAGAAGGUACAUGAGGAUCACCCAUGUUGGCC | 19.4 nM | 15.9 nM | – | –
18 | GCACCUUUAUUUGAACCGAUACGAACAUGAGGAUCACCCAUGUAGGAUAUGCUUAAAGUUGUGUUGCAGAAGGACAUUUAGUGC | 8.76 nM | 8.31 nM | – | –
19 | AGCAUGUGAGGAUAUGCGGACUCCGGUAAAUCUGGAAUCCAGUAGAAGGCACAUGAGGAUCACCCAUGUGAUAA | 68.2 nM | 55.9 nM | – | –
20 | GUGGUGUAGAUACAGGAUAUGUUGCUCGUAACAUGAGGAUCACCCAUGUAUCUAUGAGAAUAAAUGCAGAAGGGUGCACACCACU | – | – | 549 nM | 30.1 nM
21 | CGUUGAUGAUUUCUUCACAUGAGGAUCACCCAUGUCGCUCGACAGGAUAUAUUUGAGUUGUUUAAGUAGAAGGGUCGCAGAUGC | – | – | 112 nM | 183 nM
22 | GAUUCACAUGAGGAUCACCCAUGUGAGGAUAUAGUGCAGGAGGUGGAUGCCCGCCUCUCUAGAAGGCACACGGG | 21.9 nM | 24.5 nM | – | –
23 | UCCUCACAUGAGGAUCACCCAUGUCAGGAUAUCUGCGAGCAUUGGCCAAGGCCGCUCAGGAGAAGGGACGUCAA | 17.1 nM | 27.4 nM | – | –
24 | GGAGCACACAUUAACAUGAGGAUCACCCAUGUCAAAAGACAUGAGGAUAUGGAUCCGAAAAGGAUCCAGAAGGCAUGGAGCUCC | – | – | 169 nM | 10.5 nM
25 | UAAAAGACUAGUAUGGUAACCUUCACAUGAGGAUCACCCAUGUAGGAUAUGAGCAGAAAAUCUGCUCAGAAGGACAUGCUAGUC | 3.73 nM | 4.25 nM | – | –
26 | UGCUACGUUUCGUAGCAGCUAGGUGAGGAUAUUCAAUUUUUCACAUGAGGAUCACCCAUGUAUGUGAAGAAGGCGCCUAGAAAG | – | – | 12.3 nM | 5.26 nM
27 | CUGUAGAUAUCAGGAUAUCUAUUUCCUACAUGAGGAUCACCCAUGUAGGUGAUCAGCCAAGUAAAGGAGAAGGGAUAUCUAUAG | – | – | 38.5 nM | 11 nM
28 | AAUUAACUCACAGGAUAUAGCAGAGGUCGAGUAAACUUACAGGCGACGAGGCUAGAAGGGUGACCACAUGAGGAUCACCCAUGU | – | – | 733 nM | 131 nM

From the EternaBench riboswitch data
